Bioassay records deposited in PubChem BioAssay by The Scripps Research Institute Molecular Screening Center.
Sampled rows, rich in hits. Any-hit rate of the full collection: about 1.6%.
ABHD4 inh: inhibitors of mouse ABHD4; purified mABHD4, FP-Rh probe fluorescence polarization; AID 720543; inhibition, % at 8.92 µM; Q8VD66; 0.54% of 370,000 active;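 active = inhibition exceeding the mean over every tested compound plus 3 SD, cut at about 30% in these data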;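 also: 0% = plate median of compound wells and 100% = S159A mutant with DMSO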
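Assay system: mouse ABHD4 enzyme, wild type / Also added: fluorescent activity-based probe FP-Rh / Doses: single nominal dose of 8.92 µM, 0.89% DMSO final / Timing: 45 min compound pre-incubation plus 60 min probe step, 25 °C / Signal: FP readout, ex 525 nm / em 598 nm / Control set: S159A mutant/DMSO as 100%, compound-well median as 0%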
HTRA1 inh: inhibitors of human serine peptidase HTRA1; Q92743; recombinant HTRA1, FP-rhodamine activity-based probe, fluorescence polarization; inhibition, % at 5.96 µM; 0.5% of 340,000 active; AID 504803; in the data active = inhibition above about 36%;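 also: 0% = enzyme with DMSO and 100% = wells lacking enzyme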
DAGLB inh: blocks human DAGLB lipase activity; HEK293T DAGLB membrane lysate, EnzChek fluorogenic substrate; inhibition, % at 5.17 µM; Q8NCG7; 0.059% of 340,000 active; in the data active = inhibition above about 34%;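 also: 0% = enzyme with vehicle and 100% = wells lacking enzyme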
Target sequence (Q8NCG7 whole entry, looked up): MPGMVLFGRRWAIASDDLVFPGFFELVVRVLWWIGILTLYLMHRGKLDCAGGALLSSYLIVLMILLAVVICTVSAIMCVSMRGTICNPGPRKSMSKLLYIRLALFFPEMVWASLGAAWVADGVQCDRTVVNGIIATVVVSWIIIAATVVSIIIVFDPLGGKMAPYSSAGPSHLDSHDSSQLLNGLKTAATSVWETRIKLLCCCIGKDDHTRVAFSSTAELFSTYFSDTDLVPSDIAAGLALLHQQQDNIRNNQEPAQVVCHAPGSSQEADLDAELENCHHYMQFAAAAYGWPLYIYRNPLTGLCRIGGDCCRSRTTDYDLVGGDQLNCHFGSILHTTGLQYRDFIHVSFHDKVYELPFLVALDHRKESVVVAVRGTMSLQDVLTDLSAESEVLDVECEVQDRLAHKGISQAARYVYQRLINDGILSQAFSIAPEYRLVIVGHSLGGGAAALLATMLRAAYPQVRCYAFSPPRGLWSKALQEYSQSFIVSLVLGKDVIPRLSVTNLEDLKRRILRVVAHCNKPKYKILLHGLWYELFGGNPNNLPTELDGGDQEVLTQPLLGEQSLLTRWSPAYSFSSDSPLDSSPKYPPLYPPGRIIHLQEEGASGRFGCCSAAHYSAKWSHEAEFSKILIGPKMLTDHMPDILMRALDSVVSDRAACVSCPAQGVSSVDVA
SIAE inh: inhibitors of human sialic acid acetylesterase SIAE. Q9HAT2. SIAE FP-Rh probe binding, fluorescence polarization. inhibition, % at 9.66 µM. 0.69% of 370,000 active. AID 1053197;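 active = inhibition above a cutoff: mean of compounds within the control limits plus 3 SD of those, cut at about 17% in these data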;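 also: 0% = plate median of compound wells and 100% = probe without SIAE protein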
TCR CD3 inh: inhibitors of human TCR-CD3 interaction | TAMRA-labeled TCR probe fluorescence, biochemical | inhibition, % at 9.4 µM | 0.37% of 360,000 active; in the data active = inhibition above about 19%;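 also: recombinant mutant TCR 2C K166C tagged with TAMRA read by polarization; 0% = receptor in buffer alone and 100% = receptor with positive control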
DAGLB inh conf: DAGLB (human) inhibition, confirmation screen; shares compounds with DAGLB inh; HEK293T DAGLB membrane lysate, EnzChek fluorogenic substrate; inhibition, % at 5.17 µM; 73% of 190 active; AID 504445;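 active = mean inhibition over triplicate wells above a set limit taken from the primary lipase screen, cut at about 34% in these data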;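 also: 0% = DAGLB with DMSO and 100% = wells lacking DAGLB enzyme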
* marks the source's active call; other numbers are inactive results; nt = no result shown.

SMILES	ABHD4 inh	HTRA1 inh	DAGLB inh	SIAE inh	TCR CD3 inh	others
Cc1cc(Nc2cccc(Cl)c2)nc(NCc2ccccc2)n1	19	-29	2	24*	0
COc1ccc(C(=O)CSc2nnc(-c3cccnc3)n2-c2ccc(C)cc2)cc1	3	nt	nt	9	nt
O=C(NC(C(=O)N/N=C/c1cccc2ccccc12)c1n[nH]c(=O)c2ccccc12)c1ccccc1 (stereo not drawn)	-88	-72	39*	-137	9	DAGLB inh conf=40*
CCCOc1ccc(C(=O)NNC(=S)NC(=O)c2cc(-c3ccc(Cl)cc3)nc3ccccc23)cc1	-8	7	39*	-51	-3	DAGLB inh conf=90*
O=C(O)c1ccc(N=N/C(=N\Nc2ccc(C(=O)O)cc2)c2ccccc2)cc1	25	10	39*	-10	10	DAGLB inh conf=29
CCc1ccc(S(=O)(=O)Nc2ccc(O)c3c(=O)cc(-c4ccccc4Cl)oc23)cc1	-8	-40	-2	-24	-3
Cc1ccc(-c2nc(C3CCN(S(=O)(=O)c4ccc(C(F)(F)F)cc4)CC3)no2)cc1	8	2	-7	2	2
S=C1Cc2ccccc2N1	34*	24	31	6	7
N#CCC[C@H]1CC[C@]2(CCCN(C(=O)c3ccccc3)C2)O1	-13	nt	nt	-2	nt
CCCCN(CCCC)CC(O)c1cc(Cl)cc2c1-c1ccc(Cl)cc1/C2=C/c1ccc(Cl)cc1 (stereo not drawn)	-3	nt	nt	-11	nt
CC(C)[C@H](NS(=O)(=O)c1ccc(F)cc1F)C(=O)N1CCC[C@H]1C(=O)NCCc1ccccc1Cl	-4	nt	nt	0	-5
O=[N+]([O-])c1ccc(N2CCN(c3ccc(F)cc3)CC2)cc1	1	-1	55*	-4	3	DAGLB inh conf=99*
CCc1nc2ccc(C(=O)Nc3cc(-c4ccccc4)ccc3OC)cn2c1N(C)CCCc1ccccc1	16	nt	nt	1	0
CN(C)c1ccc(/C=C/c2ccc3c4ccccc4ccc3[n+]2-c2ccccc2)cc1	-172	-102	35*	-115	-81	DAGLB inh conf=61*
COC(=O)[C@]12C[C@H](CC(=O)NCc3ccc(OC)c(OC)c3)C(=O)N(CCC3=CCCCC3)C1=C[C@H](C(C)(C)C)O[C@@H]2C	-6	nt	nt	10	-7
COc1ccccc1/C=N\Nc1ccccc1[N+](=O)[O-]	3	1	35*	-4	-6	DAGLB inh conf=37*
CC(CCN1CCC(C(O)(c2ccccc2)c2ccccc2)CC1)Oc1ccc(C#N)c(F)c1 (stereo not drawn)	9	nt	nt	-1	nt
COc1cc(/C=N/NC(=O)c2cccc([N+](=O)[O-])c2)ccc1OCc1ccc(C)cc1	-5	-5	0	-2	-3
CCOC(=O)c1c(C)n(C)c2cc([N+](=O)[O-])c(O)c([N+](=O)[O-])c12	9	-1	3	1	-4
Cc1cc(C)cc(Nc2ccc(C(=O)O)cc2N)c1	12	23	1	5	15
CN1Cc2nnn(Cc3ccccc3)c2-c2ccccc2S1(=O)=O	2	nt	nt	5	nt
COC(=O)[C@]12C[C@H](CC(=O)NCCC(C)C)C(=O)N(CCc3ccc(OC)c(OC)c3)C1=C[C@H](C(C)C)O[C@@H]2C1CC1	-1	nt	nt	4	nt
O=[N+]([O-])c1cc(-c2ccccc2)cc([N+](=O)[O-])c1O	-32	2	43*	-1	1	DAGLB inh conf=53*
O=C(C1CCN(c2ncnc3c2sc2cccc(F)c23)CC1)N1CCN(Cc2ccccc2)CC1	-6	nt	nt	-3	nt
COC(=O)c1cc2c(-c3ccccc3)cc3ccccn3c-2c1C(=O)OC	15	11	37*	-5	2	DAGLB inh conf=30
SMILES	ABHD4 inh	HTRA1 inh	DAGLB inh	SIAE inh	TCR CD3 inh	others
CCN(CC)c1ccc(N=Nc2nn(C)c(C)c2[N+](=O)[O-])cc1	8	20	44*	-6	8	DAGLB inh conf=46*
CC1=NN(c2ccccc2)C(=O)C1N=Nc1ccc(N)cc1 (stereo not drawn)	11	33	35*	9	-28	DAGLB inh conf=38*
COc1ccc(C(=O)C2(C(=O)NCCO)CC(c3ccccn3)=NO2)cc1 (stereo not drawn)	5	nt	nt	3	nt
COc1ccc(C2C3=C(CC(C)(C)CC3=O)Oc3ncn(Cc4ccccc4)c(=N)c32)cc1 (stereo not drawn)	5	-6	1	-4	1
CCOc1ccccc1C(=O)Nc1ccc(C(=O)NCC2COc3ccccc3O2)cc1 (stereo not drawn)	0	nt	nt	2	nt
CCC(C)(C)NC(=O)Cc1ccc(F)cc1	-5	nt	nt	5	7
Cc1ccccc1NC1=C(Cl)C(=O)OC1OC(=O)c1ccco1 (stereo not drawn)	4	-6	36*	3	2	DAGLB inh conf=31
CCN(Cc1ccccc1)c1ccc(N=Nc2nn(C)c(C)c2[N+](=O)[O-])cc1	1	15	59*	6	4	DAGLB inh conf=56*
O=c1cc(-c2ccccc2Cl)oc2c(NS(=O)(=O)c3cc(Cl)cc(Cl)c3O)ccc(O)c12	nt	-34	41*	nt	nt	DAGLB inh conf=38*
COc1ccc(N=Nc2cc(C)c(O)c(CN3CCCCC3)c2)cc1	4	2	3	5	-4
O=S(=O)(Nc1cc2nc3ccccc3nc2n1Cc1ccccc1)c1ccc(Cl)cc1	8	29	12	30*	-5
O=C(O)c1cc(S(=O)(=O)Nc2cc(Cl)ccc2Oc2ccccc2)ccc1O	-16	-20	39*	-8	-6	DAGLB inh conf=38*
COc1cccc(C(=O)NNc2c3ccccc3nc3ccccc23)c1	14	3	45*	4	2	DAGLB inh conf=44*
C=CCN1[C@@H](CC(C)C)COc2cc(N3CCSCC3)ccc2S1(=O)=O	2	nt	nt	0	nt
COc1cc(/C=N/Nc2ccccc2[N+](=O)[O-])cc(OC)c1O	26	25	39*	17	-6	DAGLB inh conf=49*
CCCCCN1CCCCC(NC(=O)c2cccc(C(F)(F)F)c2)C1=O (stereo not drawn)	3	nt	nt	3	nt
CCCN1C(=O)/C(=C2/C=Cc3ccccc3N2CC)SC1=S	1	11	54*	-5	-10	DAGLB inh conf=73*
CCOC(=O)C1CCN(C(=O)C(Cc2ccc3c(c2)OCO3)NC(C)=O)CC1 (stereo not drawn)	3	nt	nt	4	nt
O=C1C(C2=C(O)c3ccccc3C2=O)=Nc2ccccc21	40*	22	13	10	-3
O=C(Cn1ncc2c1-c1ccccc1OC2)Nc1nc2ccccc2s1	-12	-23	3	-8	19*
C#CCCC(=O)O[C@H]1CCC[C@@]2(C(=O)N(Cc3ccccc3)c3ccccc32)[C@H]1NC(=O)CCc1ccccc1	-12	nt	nt	-6	nt
C/C(CC(=O)Nc1cc(C)ccn1)=N\NC(=O)c1cccc(C)c1O	11	33	2	4	35*
COc1ccc(/C=N/NC(=S)NCCc2ccccc2)cc1	-10	-40	-1	6	9
COc1cccc(N2CCN(S(=O)(=O)c3cc4c(cc3C)N(C)CCO4)CC2)c1	-17	-4	1	13	1
